In ChEMBL document CHEMBL1134782, “Synthesis of 1-benzyl-3-(5'-hydroxymethyl-2'-furyl)indazole analogues as novel antiplatelet agents” (J Med Chem, 2001):

What was measured:
[1] = Inhibition of platelet aggregation induced by AA (100 uM); type: functional
Procedure, shortened: (§1)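 Platelets were preincubated with test compound at 37 °C for 1 min. Values are mean ± SE from three to six separations. Aspirin served as positive control.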

[2] = Inhibition of platelet aggregation induced by Collagen (10 uM); type: functional; settings: in the assay text read “10 ug/mL” for “10 uM”; procedure, shortened: as §1
[3] = Inhibition of platelet aggregation induced by PAF (2 ng/mL); type: functional; procedure, shortened: as §1
[4] = Inhibition of platelet aggregation induced by thrombin (0.1 unit/ml); type: functional; procedure, shortened: as §1
[5] = inhibition of platelet aggregation induced by PAF (2 ng/mL); type: functional; procedure, shortened: as §1
[6] = target: T1, cGMP-specific 3',5'-cyclic phosphodiesterase (Homo sapiens, UniProt O76074); assay: (§2) Inhibition of PDE5 from platelets
Procedure, shortened: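 PDE activity fraction incubated with [3H]cGMP as substrate and a range of test-compound concentrations at 37 °C for 10 min. IBMX served as positive control.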

[7] = target: T2, Soluble guanylate cyclase (Homo sapiens) (UniProt Q02153+O75343+P33402+Q02108); assay: sGC activation was determined in the presence of [alpha-32P]GTP at a concentration of 82 uM; type: protein-complex assay
Procedure, shortened: (§3)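 Soluble guanylate cyclase source was the supernatant fraction of platelet homogenate. It was incubated with [α-32P]GTP and 82 μM test compound at 37 °C for 10 min. Activity was expressed as pmol cGMP/min/mg protein.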

[8] = target: T1, cGMP-specific 3',5'-cyclic phosphodiesterase; assay: as §2; remark: listed apart in the source
Procedure, shortened: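 PDE activity fraction incubated with [3H]cGMP as substrate and a range of test-compound concentrations at 37 °C for 10 min. […] IBMX served as positive control.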

[9] = Inhibition of platelet aggregation induced by Collagen (10 ug/mL)
[10] = target: T2, Soluble guanylate cyclase (Homo sapiens); assay: […] was determined in the presence of [alpha-32P]GTP at a concentration of 82 uM; type: protein-complex assay; procedure, shortened: as §3

| SMILES | IC50 [1] | IC50 [2] | IC50 [3] | IC50 [4] | IC50 [5] | IC50 [6] | Activity (pM of cGMP (min)-1 (mg of protein)-1) [7] | IC50 [8] | IC50 [9] | Activity (pM of cGMP (min)-1 (mg of protein)-1) [10] |
| --- | --- | --- | --- | --- | --- | --- | --- | --- | --- | --- |
| OCc1ccc(-c2nn(-c3ccccc3)c3ccccc23)o1 | 17.9 µM | 13.7 µM | 145 µM | 158 µM |  | 36.3 µM | 27.8 |  |  |  |
| OCc1ccc(-c2nn(Cc3ccccc3)c3cc(F)ccc23)o1 | 21.7 µM | 25.2 µM | 53.4 µM | 217 µM |  | 14 µM | 37.2 |  |  |  |
| COc1ccc2c(-c3ccc(CO)o3)nn(Cc3ccccc3)c2c1 | 49.7 µM | 46.7 µM | 89.2 µM | 168 µM |  |  | 39.9 |  |  |  |
| CC(=O)Oc1ccccc1C(=O)O [ASPIRIN] | 20 µM | > 270 µM | > 270 µM | > 270 µM |  |  |  |  |  |  |
| Cc1ccc2c(-c3ccc(CO)o3)nn(Cc3ccccc3)c2c1 | 49.4 µM | 45.9 µM | 72 µM | 147 µM |  | 8.4 µM | 35.1 |  |  |  |
| COCc1ccc(-c2nn(Cc3ccccc3)c3ccccc23)o1 | 8.2 µM | 6.6 µM | 25.5 µM | 143 µM |  | 13.8 µM | 32 |  |  |  |
| CC(C)Cn1c(=O)n(C)c(=O)c2[nH]cnc21 [ISOBUTYLMETHYLXANTHINE] |  |  |  |  |  |  |  | 63 µM |  |  |
| CCOC(=O)c1ccc(-c2nn(Cc3ccccc3)c3ccccc23)cc1 | 184 µM | 212 µM | 164 µM | 29.3 µM |  |  |  |  |  |  |
| COCc1ccc(-c2nn(Cc3ccccc3)c3cc4c(cc23)OCO4)o1 | 102 µM | 113 µM |  | > 270 µM | 196 µM |  |  |  |  |  |
| COC(=O)c1ccc(-c2nn(Cc3ccccc3)c3cc(F)ccc23)o1 | 94 µM |  | 149 µM | > 270 µM |  |  |  |  | 101 µM |  |
| CCOC(=O)c1cccc(-c2nn(Cc3ccccc3)c3ccccc23)c1 | 125 µM | 144 µM |  | > 270 µM | > 270 µM |  |  |  |  |  |
| OCc1ccc(-c2nn(Cc3ccccc3)c3ccccc23)cc1 | 101 µM | 123 µM |  | 193 µM | 143 µM |  |  |  |  |  |
| O=C(O)c1cccc(-c2nn(Cc3ccccc3)c3ccccc23)c1 | 156 µM | 148 µM |  | > 270 µM | 235 µM |  |  |  |  |  |
| OCc1cccc(-c2nn(Cc3ccccc3)c3ccccc23)c1 | 51.3 µM | 98.1 µM | 174 µM | > 270 µM |  |  |  |  |  |  |

More lines, now with the values ahead:

| IC50 [1] | IC50 [2] | IC50 [3] | IC50 [4] | IC50 [5] | IC50 [6] | Activity (pM of cGMP (min)-1 (mg of protein)-1) [7] | IC50 [8] | IC50 [9] | Activity (pM of cGMP (min)-1 (mg of protein)-1) [10] | SMILES |
| --- | --- | --- | --- | --- | --- | --- | --- | --- | --- | --- |
| 10.6 µM | 18.2 µM | > 270 µM | > 270 µM |  |  |  |  |  |  | COC(=O)c1ccc(-c2nn(-c3ccccc3)c3ccccc23)o1 |
| 108 µM | 115 µM |  | 256 µM | 177 µM |  |  |  |  |  | COCc1ccc(-c2nn(Cc3ccccc3)c3cc(OC)ccc23)o1 |
| 45.9 µM | 64.1 µM | 109 µM | 116 µM |  | 3.9 µM | 41.8 |  |  |  | COCc1ccc(-c2nn(Cc3ccccc3)c3cc(F)ccc23)o1 |
| 150 µM | 140 µM |  | > 270 µM | > 270 µM |  |  |  |  |  | COc1ccc2c(-c3ccc(C(=O)O)o3)nn(Cc3ccccc3)c2c1 |
| 81.1 µM | 162 µM | > 270 µM | > 270 µM |  |  |  |  |  |  | COC(=O)c1ccc(-c2nn(Cc3ccccc3)c3ccccc23)o1 |
| 136 µM | 168 µM |  | 260 µM | 254 µM |  |  |  |  |  | COC(=O)c1ccc(-c2nn(Cc3ccccc3)c3cc4c(cc23)OCO4)o1 |
| > 270 µM | > 270 µM |  | > 270 µM | > 270 µM |  |  |  |  |  | O=C(O)c1ccc(-c2nn(-c3ccccc3)c3ccccc23)o1 |
| 83.7 µM | 75.5 µM | > 270 µM | > 270 µM |  |  |  |  |  |  | O=C(O)c1ccc(-c2nn(Cc3ccccc3)c3ccccc23)o1 |
| 148 µM | 150 µM |  | > 270 µM | > 270 µM |  |  |  |  |  | O=C(O)c1ccc(-c2nn(Cc3ccccc3)c3cc4c(cc23)OCO4)o1 |
| 130 µM | 156 µM |  | > 270 µM | 179 µM |  |  |  |  |  | O=C(O)c1ccc(-c2nn(Cc3ccccc3)c3ccccc23)cc1 |
| 96.6 µM |  | 164 µM | 239 µM |  |  |  |  | 105 µM |  | OCc1ccc(-c2nn(Cc3ccccc3)c3cc4c(cc23)OCO4)o1 |
| 47.3 µM | 27.5 µM |  | 39.4 µM | 39.6 µM | 22.3 µM |  |  |  | 30.9 | Cc1ccc(-c2nn(Cc3ccccc3)c3ccccc23)o1 |
| 55.7 µM | 50.4 µM | 55.9 µM | 102 µM |  | 63 µM | 17.9 |  |  |  | CCN(CC)Cc1ccc(-c2nn(Cc3ccccc3)c3ccccc23)o1 |
| 92.3 µM | 157 µM | > 270 µM | > 270 µM |  |  |  |  |  |  | COC(=O)c1ccc(-c2nn(Cc3ccccc3)c3cc(OC)ccc23)o1 |
| 64.2 µM | 78.3 µM | > 270 µM | > 270 µM |  |  |  |  |  |  | COC(=O)c1ccc(-c2nn(Cc3ccccc3)c3cc(C)ccc23)o1 |
| 54.3 µM | 53.8 µM | 87.3 µM | 173 µM |  | 31.9 µM | 44.6 |  |  |  | OCc1ccc(-c2nn(Cc3ccccc3)c3ccccc23)o1 |
| 32.4 µM | 59.3 µM | 76.3 µM | 126 µM |  |  | 22.1 |  |  |  | COCc1ccc(-c2nn(Cc3ccccc3)c3cc(C)ccc23)o1 |
| 101 µM | > 270 µM |  | > 270 µM | > 270 µM |  |  |  |  |  | OCc1ccc(-c2[nH]nc3ccccc23)o1 |
| 150 µM | 182 µM |  | > 270 µM | > 270 µM |  |  |  |  |  | Cc1ccc2c(-c3ccc(C(=O)O)o3)nn(Cc3ccccc3)c2c1 |
| 119 µM | 180 µM |  | > 270 µM | > 270 µM |  |  |  |  |  | O=C(O)c1ccc(-c2nn(Cc3ccccc3)c3cc(F)ccc23)o1 |
